Pf gamet viab: P. falciparum stage V gametocyte viability inhibition; actives 0.065% (n = 150,000); inhibition, % at 10.9 µM; P. falciparum stage V gametocytes, ATP luminescence, 24 h; AID 743093;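 active = inhibition above the mean plus 3 SD of compounds within the control limits, set per campaign, cut at about 38% in these data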
Biofilm kill mix: mixtures killing C. albicans biofilm | C. albicans biofilm persisters + clotrimazole, fluorescence viability; primary screen in compound mixtures of four per well | inhibition, % at 7.6 µM | actives 0.02% (n = 120,000);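 active = inhibition above 30.3% in the primary screen of four-compound pools, then above 30% when the compound was retested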;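 note: compounds exposed to preformed 24 h biofilms for 48 h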
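Incubation: 24 h biofilm formation, then 48 h compound exposure, 37 °C | Material: C. albicans biofilms | Buffer or medium: RPMI/MOPS medium, pH 7.0 | Measured by: 2-h Alamar Blue fluorescence, 535/590 nm excitation/emission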
Large screens that a line does not name were inactive. This is a sample that favours compounds with a hit; in the whole collection about 0.078% have one here.

Cc1ccc(S(=O)(=O)N(C)c2c(C)ccc(S(=O)(=O)N3CCN(C)CC3)c2C)cc1	none
O=S1(=O)CCN(OCc2ccc(Cl)cc2)CC1	none
Cc1ccc(C2(CCNC(C)c3cccs3)CCOC(C(C)C)C2)cc1 (stereo not drawn)	Biofilm kill mix 41.1
O=C1Cc2ccccc2C(=O)N1OCc1ccc(Cl)cc1	Pf gamet viab 40.7
COc1ccc(/C=N/N2C(=O)c3ccccc3C2=O)cc1	Pf gamet viab 56.8
O=C(Nn1c(C2CCCCC2)nc2ccccc2c1=O)c1ccc([N+](=O)[O-])cc1	Pf gamet viab 42.1
Cn1c(=O)[nH]c(=O)c2c1nc(N/N=C/C(Br)=C/c1ccccc1)n2CCO	none
O=C(COC(=O)CSc1ccc2ccccc2c1)NCc1ccc2c(c1)OCO2	Pf gamet viab 47.6
O=C1CC(c2ccc(Cl)cc2)CC(=O)C1CS(=O)(=O)c1ccccc1 (stereo not drawn)	none
CCN1/C(=C/c2ccc3cc(C)ccc3[n+]2CC)Sc2cc(C)c(C)cc21	Biofilm kill mix 32.3
CCCn1c(=S)[nH]c2cc(C(=O)N3CCc4ccccc4C3)ccc2c1=O	Pf gamet viab 47.3
CN(c1ccccc1)c1nccc(=O)[nH]1	none (no result: Biofilm kill mix)
CN1CCC(N(C)C(=O)/C(C#N)=C/c2ccc(OC(F)F)cc2)CC1	none
COc1ccccc1NC(=O)c1ccccc1Oc1ccccc1	none (no result: Biofilm kill mix)
COc1ccc(C(=O)Oc2ccc(/C=N/O)cc2)cc1	Pf gamet viab 39.9 (no result: Biofilm kill mix)
O=C(COC(=O)CSc1nnc(-c2ccc(Cl)cc2)o1)NCc1ccc2c(c1)OCO2	none (no result: Biofilm kill mix)
O=S(=O)(c1ccc(OC(F)(F)F)cc1)N1CCCC(N2CCOCC2)C1 (stereo not drawn)	none (no result: Biofilm kill mix)
Cn1c2ccccc2c(=O)c2c(=O)n(-c3ccc(F)cc3)c(C3CCCCC3)nc21	none (no result: Biofilm kill mix)
N#Cc1c(N)n(-c2ccc(O)cc2)c2nc3ccccc3nc12	Pf gamet viab 38.2
CC(=O)Nc1sc2c(c1C#N)CCC(C)C2 (stereo not drawn)	none
CCC(CO)NCc1ccccc1OC(C)C (stereo not drawn)	none
CCN(CC)S(=O)(=O)c1ccc(Cl)c(NC(=O)COC(=O)c2cccn2C)c1	Pf gamet viab 42.1
OC1(C(F)(F)F)CC(c2ccc3ccccc3c2)=NO1 (stereo not drawn)	none
COC(=O)Cc1[nH]n(-c2nc3ccccc3s2)c(=O)c1C(C)=Nc1ccc(C)cc1	none (no result: Pf gamet viab)
COc1ccccc1N=c1oc2cc(O)ccc2cc1C(N)=O	Pf gamet viab 55.6 (no result: Biofilm kill mix)
CC(C(=O)Nc1ccccc1C(=O)O)n1c(C(F)(F)F)nc2ccccc21 (stereo not drawn)	none
CCN(CC)S(=O)(=O)c1ccc(Cl)c(NC(=O)COC(=O)c2ccc(O)cc2)c1	none
Cn1c(=O)c2c(ncn2CC(COCc2ccccc2)OCc2ccccc2)n(C)c1=O (stereo not drawn)	none
CCOC(=O)N1CCN(S(=O)(=O)c2ccc(C(=O)Nc3nnc(C)o3)cc2)CC1	none
CC(=O)c1ccc(N=Nc2ccc(N)cc2)cc1	none
CC1CCC(N2CCN(C(=O)c3ccccc3F)CC2)CC1 (stereo not drawn)	none (no result: Biofilm kill mix)
O=C(N/N=C/C=C/c1ccc2c(c1)OCO2)C(O)c1ccccc1 (stereo not drawn)	none
O=C1Nc2ccccc2N(O)N1c1cc(-c2ccc(Cl)cc2)[nH]n1	none
Cc1ccc(C(=O)Oc2ccc(/C=N/NC(N)=O)cc2)cc1	none
O=C1CCCC(=O)C1CS(=O)(=O)c1ccccc1	Pf gamet viab 38.7
CCC(C)Sc1nc2c(c(=O)[nH]c(=O)n2C)n1CC(O)COc1ccccc1C (stereo not drawn)	Pf gamet viab 39.1
COc1cc(OC)cc(-c2cc3nc(C)c(CCC(=O)NCc4ccccc4)c(C)n3n2)c1	Pf gamet viab 38.6
Cc1ccc(S(=O)(=O)N2CCN(Cc3ccccc3)CC2)c(C)c1N(C)S(=O)(=O)c1ccccc1	Pf gamet viab 41.8
CC(=O)C1=C(O)C(=O)N(c2ccc(O)cc2)C1c1ccccc1Cl (stereo not drawn)	none (no result: Biofilm kill mix)
O=C(Cn1c(C(F)(F)F)nc2ccccc21)Nc1ccccc1C(=O)O	Pf gamet viab 39.4
CC(C)=CCCC(C)CN1CCC(N2CCC(C(=O)NC(C)C)CC2)CC1 (stereo not drawn)	none
COc1ccccc1-c1cc2nc(C)c(CCC(=O)NCc3ccc(F)cc3)c(C)n2n1	none
C/C(=N/NC(=O)c1cccs1)c1c(C)[nH]n(-c2nc3ccccc3s2)c1=O	Pf gamet viab 56.1
CC(=O)N1CCN(c2c(F)c(F)c(C(F)(F)F)c(F)c2F)CC1	Biofilm kill mix 62.0
Cc1cc(C)cc(NC(=O)Nc2ccccc2N2CCCCC2)c1	none
CCOC(=O)CSc1nc2cc3c(cc2cc1C#N)OCCO3	none
CC(C(=O)Nc1ccccc1Oc1ccccc1)c1ccccc1 (stereo not drawn)	Pf gamet viab 60.2
N#CCCN1CCN(Cc2ccccc2)CCC1=O	none (no result: Biofilm kill mix)
O=C(O)COc1c(F)c(F)c(C(F)(F)F)c(F)c1F	none (no result: Biofilm kill mix)
Cc1nnc(NC(=O)c2ccc(S(=O)(=O)N3CCc4ccccc4C3)cc2)o1	Pf gamet viab 49.4
c1ccc(-c2cn(-c3ccccc3)c3[n+]2CCS3)cc1	none
CCOc1ccc(C(=S)N2CCCC2)c(OCC)c1	none (no result: Biofilm kill mix)
CCOc1ccc(NC(=O)CCC(=O)NNC(=O)Nc2ccc(Cl)cc2)cc1	none
Cc1ccc(Nc2nc(N)nc(CN3CCN(Cc4ccc5c(c4)OCO5)CC3)n2)cc1Cl	none (no result: Biofilm kill mix)
CC(C)(C)C(=O)/C(=C\c1cccc([N+](=O)[O-])c1)n1cncn1	none (no result: Pf gamet viab)
Nc1c2c(nc3ccccc13)CCCC2	none (no result: Pf gamet viab)
CN(C)c1ccc(/C=N/N2C(=O)c3ccccc3C2=O)cc1	none
Cc1cccc2c(N)c3c(nc12)CCCC3 (tested in a mixture with another compound)	Pf gamet viab 42.9
Cc1ccc(NC(=O)c2nc[nH]c2C(=O)N[C@@H](C)c2ccccc2)cc1	none
COc1ccccc1N=c1oc2cc(O)ccc2cc1C(=O)NCC1CCCO1 (stereo not drawn)	none (no result: Biofilm kill mix)
COc1cccc(OC)c1C(=O)Nn1c(C2CCC2)nc2ccccc2c1=O	none (no result: Biofilm kill mix)
NS(=O)(=O)c1ccc(N2CCCC2=O)c([N+](=O)[O-])c1	Pf gamet viab 38.2
COc1ccccc1C1(CCNC(C)c2cccs2)CCOC(C(C)C)C1 (stereo not drawn)	none
Cc1ccc(NC(=O)c2[nH]cnc2C(=O)NN)cc1	Pf gamet viab 39.6
COc1ccc(CC(=O)Nc2cccnc2)cc1	none (no result: Biofilm kill mix)
CCOC(=O)CSc1nc2cc3c(cc2cc1C)OCO3	Pf gamet viab 38.7
O=C1CN(C(=O)CNCc2ccccc2)c2ccccc2N1	none
CC(C)(C)c1ccc(-c2cn(-c3ccc(Br)cc3)c3[n+]2CCCS3)cc1	Biofilm kill mix 31.4
CCC(C)Sc1nc2c(c(=O)[nH]c(=O)n2C)n1CCc1ccccc1 (stereo not drawn)	none (no result: Biofilm kill mix)
Cc1cc(C)c(NC(=S)N(C)C)c(C)c1	none
Cc1ccc(Nc2nc(N)nc(CN3CCN(Cc4ccc5c(c4)OCO5)CC3)n2)cc1C	Biofilm kill mix 32.7
CCCN(CCC)S(=O)(=O)c1ccc(C(=O)Nc2ccc(S(=O)(=O)Nc3nnc(CC)s3)cc2)cc1	none (no result: Biofilm kill mix)
O=C(N/N=C/c1ccc([N+](=O)[O-])s1)c1cccnc1	none
Cc1ccc(C)n1-c1sc2c(c1C#N)CCC(C)C2 (stereo not drawn)	Pf gamet viab 38.3 (no result: Biofilm kill mix)
N/C(=N\N=C\c1ccc(Br)o1)c1nonc1N	none
CCCn1c(=S)[nH]c2cc(C(=O)N3CCN(c4ccccc4OC)CC3)ccc2c1=O	none (no result: Pf gamet viab)
CCN1/C(=C/c2ccc3cc(C)ccc3[n+]2CC)Sc2ccccc21	none
N#Cc1c(N)n(-c2cccc(O)c2)c2nc3ccccc3nc12	none

Screening data (PubChem)
